Results on eight compounds are retold here after ChEMBL document CHEMBL1127496, “The structural basis of camptothecin interactions with human serum albumin: impact on drug stability” (J Med Chem, 1994).

Data set [1] is filed under the species Homo sapiens. Kind of data set: Excited-state lifetime value for lactone form of compound bound to human serum albumin. Format: ADME. The gist of the method:
(§1)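 Phase-shift lifetimes, 30 MHz modulation, no polarizers, long-pass emission filters, in PBS pH 7.4 at 37 °C. Drug 20 μM (lactone or carboxylate form) titrated with HSA. Lifetimes corrected for HSA background (τH 3.2 ns, fH weighting). Bound lifetime τB extrapolated to infinite HSA by nonlinear least-squares fit to τC = τB + b·exp(−c[HSA]). Triplicate runs.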

For data set [2], the target named is T1, Albumin (Homo sapiens, UniProt P02768). Kind of data set: Association constant for the binding of the carboxylate form to human serum albumin;(M aa)e-1. Summed up:
(§2)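 Fluorescence lifetime titration in PBS, pH 7.40 ± 0.05, 37 °C. Total drug 20 μM, lactone or carboxylate form (carboxylate stock made by mixing DMSO stock 1:1 with PBS pH 10), titrated with varying HSA. Phase-shift lifetimes at 30 MHz modulation. Free fraction (τ − τB)/(τF − τB) plotted against log amino-acid residue concentration. K and n obtained by nonlinear least-squares fit to K = [Db]/([Df][aa]^n).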

The species entered for data set [3] is Homo sapiens. Nature of the data set: Excited-state lifetime value for carboxylate form of compound bound to human serum albumin. The data set is classed as ADME. Particulars: in vitro. The gist of the method:
as §1

Data set [4] is described as follows: Half-life in PBS buffer solution in the presence of human serum albumin. As to conditions: PBS buffer with human serum albumin. The data set is classed as ADME.
The target of data set [5] is T1, Albumin. Nature of the data set: Binding parameter of the carboxylate form to human serum albumin; n value. The gist of the method: as §2
A short description of data set [6]: Half-life in PBS buffer solution in the absence of human serum albumin. Format: ADME. Particulars: PBS buffer without human serum albumin. The gist of the method: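 Lactone hydrolysis at 1 μM drug in PBS pH 7.40 ± 0.05, 37 °C, with or without 290 μM HSA. Aliquots taken at mixing and every 5 min, diluted in water, then run on C18 reversed-phase HPLC with fluorescence detection of lactone and carboxylate. t1/2 from nonlinear least-squares fit of lactone decay. At least three independent kinetic runs.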

Data set [7] is described as follows: Excited-state lifetime value for free lactone form of compound in solution. Format: ADME. The gist of the method: (§3)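 Phase-shift fluorescence lifetime, 30 MHz modulated excitation, no polarizers, long-pass emission filters. Measured on 20 μM lactone or carboxylate form in HSA-free PBS, pH 7.40 ± 0.05, 37 °C. Carboxylate made by mixing DMSO stock 1:1 with PBS pH 10.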

A short description of data set [8]: Excited-state lifetime value for free carboxylate form of compound in solution. Format: ADME. The gist of the method: as §3
In data set [9] the target is T1, Albumin. Kind of data set: Binding parameter of the lactone form to human serum albumin; n value. The gist of the method:
as §2

Data set [10] has as its target T1, Albumin. Kind of data set: Association constant for the binding of the lactone form to human serum albumin;(M aa)e-1. Summed up: as §2

SMILES strings stand for the structures.

T1 sequence (P02768 whole entry): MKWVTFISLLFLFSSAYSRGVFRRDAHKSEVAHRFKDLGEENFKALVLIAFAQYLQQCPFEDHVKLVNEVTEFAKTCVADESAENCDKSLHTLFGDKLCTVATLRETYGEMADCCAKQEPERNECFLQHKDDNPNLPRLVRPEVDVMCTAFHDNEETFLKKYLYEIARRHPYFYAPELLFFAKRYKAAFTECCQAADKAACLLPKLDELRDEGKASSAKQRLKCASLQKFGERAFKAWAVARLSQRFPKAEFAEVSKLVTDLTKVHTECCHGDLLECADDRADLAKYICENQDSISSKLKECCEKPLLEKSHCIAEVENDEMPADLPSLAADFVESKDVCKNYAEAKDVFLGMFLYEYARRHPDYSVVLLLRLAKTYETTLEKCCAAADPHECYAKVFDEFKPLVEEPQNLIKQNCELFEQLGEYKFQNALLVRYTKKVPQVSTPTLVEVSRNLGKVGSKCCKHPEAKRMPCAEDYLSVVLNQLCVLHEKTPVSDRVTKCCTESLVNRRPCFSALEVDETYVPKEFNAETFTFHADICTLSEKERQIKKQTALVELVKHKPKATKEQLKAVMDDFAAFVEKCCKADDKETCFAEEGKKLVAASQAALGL

On to `CCC1(O)C(=O)OCc2c1cc1n(c2=O)Cc2cc3c(Cl)c4c(cc3nc2-1)OCO4` (stereo not drawn), for which the T bound in data set [1] came out at 1.9 ns; in [3], 1.1 ns. Also, in data set [2], the K is 1200 1/Maa. For the same compound, the values for the half-life in data set [4] and in data set [6] were 16.9 min and 34.6 min, respectively. The compound further gave an Activity in data set [5] of 1.6. The T free is 1.9 ns in [7] and 2.5 ns in data set [8].
As for `CCC1(O)C(=O)OCc2c1cc1n(c2=O)Cc2cc3cc4c(cc3nc2-1)OCO4` (stereo not drawn), the T bound in [1] and in data set [3] was 1.3 ns each time. Moreover, the values for the K in data set [2] and in data set [10] were 2200 1/Maa and 10 1/Maa, respectively. Also, the half-life in data set [4] was determined as 20.7 min; in [6], 31.7 min. Further, the Activity in data set [5] stood at 1.7; in [9] it was 1.3. For the same compound, the T free in data set [7] was determined as 2 ns; in data set [8] it was 2.4 ns.
With `CC[C@@]1(O)C(=O)OCc2c1cc1n(c2=O)Cc2cc3c(CN(C)C)c(O)ccc3nc2-1` [TOPOTECAN], the T bound in [1] is 6 ns; in data set [3], 6.1 ns. Moreover, the figures for the half-life in [4] and in data set [6] were 28.9 min and 22.8 min, respectively. The T free in [7] is recorded as 6 ns; in [8] it was 6.1 ns.
In the case of `CC[C@@]1(O)C(=O)OCc2c1cc1n(c2=O)Cc2cc3cc(O)ccc3nc2-1` [HYDROXYCAMPTOTHECIN], the T bound was 5.4 ns in data set [1] and 5.5 ns in [3]. Besides, the K is 260 1/Maa in [2] and 130 1/Maa in data set [10]. In addition, the results for the half-life in data set [4] and in data set [6] were 21.1 min and 22.1 min, respectively. The Activity in data set [5] and in [9] was 1.7 in each case. The T free in data set [7] and in [8] was 4 ns each time.
With `CC[C@@]1(O)C(=O)OCc2c1cc1n(c2=O)Cc2cc3c(N)cccc3nc2-1` [9-AMINOCAMPTOTHECIN], the half-life came out at 23.4 min in [4] and 17.9 min in [6].
Regarding `CCc1c2c(nc3ccc(O)cc13)-c1cc3c(c(=O)n1C2)COC(=O)[C@]3(O)CC` [7-ETHYL-10-HYDROXYCAMPTOTHECIN], in data set [6], the half-life was 19.9 min.
In the case of `CC[C@@]1(O)C(=O)OCc2c1cc1n(c2=O)Cc2cc3ccccc3nc2-1` [CAMPTOTHECIN], the T bound stood at 2.7 ns in data set [1] and 1.3 ns in data set [3]. Besides, the values for the K in [2] and in data set [10] were 4700 1/Maa and 30 1/Maa, respectively. Further, the half-life in data set [4] was 12.5 min; in [6] it was 23.8 min. Besides, the Activity in data set [5] was 2.3; in data set [9], 1.8. Moreover, the T free is recorded as 4.2 ns in data set [7] and 4.3 ns in [8].
With `CCc1c2c(nc3ccc(C4CCN(C(=O)OC)CC4)cc13)-c1cc3c(c(=O)n1C2)COC(=O)C3(O)CC` (stereo not drawn), the T bound worked out at 3.7 ns in data set [1] and 4 ns in data set [3]. Further, the half-life in [4] amounted to 29 min; in [6] it was 25.6 min. Besides, the T free was 3.7 ns in [7] and 4 ns in [8].
